# What was measured:
# Assay in all cases: HIF-1a and HIF-2a reporter inhibitors, SAR follow-up, cell-based, luminescence, MIAPaCa-2, 786-0, panel (AID 652011)
# [1] = target: Endothelial PAS domain-containing protein 1 (Homo sapiens) (UniProt Q99814); conditions: MIAPaCa-2/PANC HIF reporter, luciferase luminescence, desferoxamine, overnight; HIF2a PANC cells; mean of runs
# Summary of the method: (§1)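 Probe or stimulus: desferoxamine stimulus; times: overnight seeding and compound exposure, 37 °C, 5% CO2, 10-min detection; signal: One-Glo luciferase luminescence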
# [2] = test system: HIF1a; conditions: MIAPaCa-2/PANC HIF reporter, luciferase luminescence, desferoxamine, overnight
# Summary of the method: as §1
# [3] = test system: HIF2a PANC; conditions: MIAPaCa-2/PANC HIF reporter, luciferase luminescence, desferoxamine, overnight
# Summary of the method: as §1
# [4] = target: Hypoxia-inducible factor 1-alpha (Homo sapiens) (UniProt Q16665); conditions: MIAPaCa-2/PANC HIF reporter, luciferase luminescence, desferoxamine, overnight; HIF1a; mean of runs
# Summary of the method: as §1
# [5] = run 1, individual run IC50, panel line
# [6] = run 2, individual run IC50, panel line
# Endothelial PAS domain-containing protein 1 (Homo sapiens), sequence (Q99814 whole entry, looked up, the tested form may be a part): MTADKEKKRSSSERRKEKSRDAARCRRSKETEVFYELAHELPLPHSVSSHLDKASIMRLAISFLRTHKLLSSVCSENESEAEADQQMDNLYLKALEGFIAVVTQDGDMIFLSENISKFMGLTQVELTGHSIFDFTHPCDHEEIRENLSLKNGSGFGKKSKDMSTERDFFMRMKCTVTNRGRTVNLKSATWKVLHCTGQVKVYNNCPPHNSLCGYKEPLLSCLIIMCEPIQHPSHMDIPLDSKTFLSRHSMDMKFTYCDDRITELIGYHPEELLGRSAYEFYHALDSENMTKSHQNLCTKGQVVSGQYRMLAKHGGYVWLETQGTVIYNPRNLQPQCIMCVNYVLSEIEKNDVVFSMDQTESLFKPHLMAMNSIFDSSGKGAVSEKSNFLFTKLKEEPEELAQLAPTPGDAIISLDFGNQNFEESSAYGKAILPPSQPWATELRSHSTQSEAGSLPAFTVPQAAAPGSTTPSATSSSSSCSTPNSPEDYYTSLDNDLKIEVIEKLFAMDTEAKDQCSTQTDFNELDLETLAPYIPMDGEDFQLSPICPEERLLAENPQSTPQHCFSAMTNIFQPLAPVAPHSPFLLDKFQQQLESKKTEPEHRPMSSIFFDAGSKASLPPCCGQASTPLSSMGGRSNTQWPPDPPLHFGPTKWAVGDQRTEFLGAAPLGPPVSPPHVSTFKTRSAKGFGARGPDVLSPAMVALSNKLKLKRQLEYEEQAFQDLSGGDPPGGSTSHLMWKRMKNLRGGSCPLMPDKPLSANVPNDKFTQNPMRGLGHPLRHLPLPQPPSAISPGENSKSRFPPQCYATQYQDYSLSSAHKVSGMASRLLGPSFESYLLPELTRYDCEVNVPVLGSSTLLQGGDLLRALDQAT
# Hypoxia-inducible factor 1-alpha (Homo sapiens), sequence (Q16665 whole entry, looked up): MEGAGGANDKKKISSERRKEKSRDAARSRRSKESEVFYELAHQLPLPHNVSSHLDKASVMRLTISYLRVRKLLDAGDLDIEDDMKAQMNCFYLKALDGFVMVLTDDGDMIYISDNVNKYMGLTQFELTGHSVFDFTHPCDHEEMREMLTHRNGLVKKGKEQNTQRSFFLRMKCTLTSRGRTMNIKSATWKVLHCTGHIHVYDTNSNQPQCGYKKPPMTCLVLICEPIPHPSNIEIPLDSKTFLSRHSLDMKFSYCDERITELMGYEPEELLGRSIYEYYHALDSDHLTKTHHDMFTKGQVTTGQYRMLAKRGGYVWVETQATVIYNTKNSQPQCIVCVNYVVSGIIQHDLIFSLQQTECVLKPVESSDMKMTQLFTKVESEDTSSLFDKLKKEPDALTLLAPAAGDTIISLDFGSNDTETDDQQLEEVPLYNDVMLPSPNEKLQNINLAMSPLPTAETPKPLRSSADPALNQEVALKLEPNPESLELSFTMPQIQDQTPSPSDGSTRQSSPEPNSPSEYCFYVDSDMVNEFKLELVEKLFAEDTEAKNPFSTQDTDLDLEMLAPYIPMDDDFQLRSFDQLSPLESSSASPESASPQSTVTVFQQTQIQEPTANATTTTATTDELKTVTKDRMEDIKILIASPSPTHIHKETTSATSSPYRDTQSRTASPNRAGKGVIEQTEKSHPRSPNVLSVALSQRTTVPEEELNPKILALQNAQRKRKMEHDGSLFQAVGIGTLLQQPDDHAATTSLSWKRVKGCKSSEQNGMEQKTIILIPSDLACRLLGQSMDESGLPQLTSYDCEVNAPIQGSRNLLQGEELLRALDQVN
IC50 [1],"IC50 [2, 5]","IC50 [2, 6]","IC50 [3, 5]","IC50 [3, 6]",IC50 [4],Structure (SMILES)
< 190 nM,< 190 nM,229 nM,< 190 nM,< 190 nM,229 nM,COc1cccc(NC(=O)CCc2nc(-c3ccc(C(C)(C)C)cc3)no2)c1
< 190 nM,9870 nM,6700 nM,< 190 nM,< 190 nM,8290 nM,CC(C)(C)c1ccc(-c2noc(CCC(=O)Nc3cccc([N+](=O)[O-])c3)n2)cc1
< 190 nM,38100 nM,28600 nM,< 190 nM,< 190 nM,33400 nM,CC(C)(C)c1ccc(-c2noc(CCC(=O)Nc3cccnc3)n2)cc1
< 190 nM,> 99000 nM,38000 nM,< 190 nM,< 190 nM,38000 nM,CC(C)(C)c1ccc(-c2noc(CCC(=O)NC3CCCCC3)n2)cc1
5860 nM,1170 nM,1510 nM,4440 nM,7280 nM,1340 nM,CCOc1ccc(-c2noc(CCC(=O)O)n2)cc1
< 190 nM,> 99000 nM,973 nM,< 190 nM,< 190 nM,973 nM,CCOc1ccccc1NC(=O)CCc1nc(-c2ccc(C(C)(C)C)cc2)no1
< 190 nM,> 99000 nM,< 190 nM,< 190 nM,< 190 nM,49600 nM,CC(C)(C)c1ccc(-c2noc(CCC(=O)NC3CCCC3)n2)cc1
< 190 nM,< 1000 nM,< 190 nM,< 190 nM,< 190 nM,< 190 nM,COC(=O)CCc1nc(-c2ccc(C(C)(C)C)cc2)no1
< 190 nM,> 99000 nM,647 nM,< 190 nM,< 190 nM,647 nM,COc1ccccc1NC(=O)CCc1nc(-c2ccc(C(C)(C)C)cc2)no1
< 190 nM,< 190 nM,< 190 nM,< 190 nM,< 190 nM,< 190 nM,CC(C)(C)c1ccc(-c2noc(CCC(=O)O)n2)cc1
